Experimental data of several laboratories.
Each line is one published result; the experiments were not run side by side.
Target: Dual specificity mitogen-activated protein kinase kinase 5 (MAP2K5, Homo sapiens, UniProt Q13163)
Residues used in one study (Q13163 1-448): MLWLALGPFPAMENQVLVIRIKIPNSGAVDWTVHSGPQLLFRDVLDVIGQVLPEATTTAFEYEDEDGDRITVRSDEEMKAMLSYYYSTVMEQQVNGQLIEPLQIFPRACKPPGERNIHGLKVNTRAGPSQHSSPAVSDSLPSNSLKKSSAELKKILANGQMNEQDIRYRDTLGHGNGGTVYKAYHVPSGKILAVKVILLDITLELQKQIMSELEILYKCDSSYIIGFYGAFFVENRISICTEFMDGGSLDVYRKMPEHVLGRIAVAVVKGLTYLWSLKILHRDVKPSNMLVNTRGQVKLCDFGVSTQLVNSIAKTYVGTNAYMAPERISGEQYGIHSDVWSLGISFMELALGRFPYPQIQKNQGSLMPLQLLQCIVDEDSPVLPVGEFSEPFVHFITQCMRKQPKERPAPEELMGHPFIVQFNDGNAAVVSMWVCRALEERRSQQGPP

SMILES	assay	setting	remaining binding [%]
CN(C)c1nccc(-c2cnn3ncccc23)n1	binding	1 µM	68
O=C(NCC1CCOCC1)c1n[nH]cc1NC(=O)c1c(F)cccc1F	binding, competition with immobilised ligand	1 µM	68
CN1CCN(c2cnc3c(C4CCN(C(=O)c5ccc(OC(F)(F)F)cc5N)CC4)ncnc3c2)CC1	cell-free assay, competition with immobilised ligand	1 µM	86
COc1ccnn2ncc(-c3ccnc(N(C)C)n3)c12	binding	1 µM	76
CCN1CCN(Cc2ccc(C(=O)Nc3ccc(C)c(Oc4ccc5c(c4)CC(=O)N5)c3)cc2C(F)(F)F)CC1	binding, competition with immobilised ligand	1 µM	100
F[C@@H]1CCN(c2nccc(-c3cnn4ncccc34)n2)C1	binding	1 µM	100
c1cncc(-c2cccc(Nc3nccc(NC4CCCCC4)n3)c2)c1	binding, competition with immobilised ligand	10 µM	23
C[C@H]1CCN(c2nccc(-c3cnn4ncccc34)n2)C1	binding	1 µM	81
O=C(c1ccc(Nc2ncc(Cl)c(-c3ccc(Cl)s3)n2)cc1)N1CCC(N2CCCC2)CC1	binding, competition with immobilised ligand	1 µM	0.85
CN(C)c1nccc(-c2cnc3ncccn23)n1	binding	1 µM	48
Cc1noc([C@H]2C[C@@H](c3ccc(C(F)(F)F)cc3)CN(C(=O)N3CCS(=O)(=O)C3)C2)n1	cell-free assay, competition with immobilised ligand	1 µM	78
N[C@H]1CCN(c2nccc(-c3cnn4ncccc34)n2)C1	binding	1 µM	69
NS(=O)(=O)c1cc(NC(=O)Cc2ccccc2)ccc1Oc1cccc(Cl)c1	cell-free assay, competition with immobilised ligand	1 µM	88
O=C(NCCCN1CCOCC1)c1ccc(Nc2ncc(Cl)c(-c3ccc(Cl)s3)n2)cc1	binding, competition with immobilised ligand	1 µM	6.9
N#Cc1ccc(Nc2ccc3[nH]c(=O)[nH]c3c2)c(Cl)c1	cell-free assay, competition with immobilised ligand	1 µM	100
FC(F)(F)Oc1cccc(-c2cnc3ccc(-c4ccncc4)nn23)c1	cell-free assay, competition with immobilised ligand	5 µM	35
Cc1c[nH]c2nccc(Oc3c(F)cc(Nc4cc(Cl)nc(N)n4)cc3F)c12	cell-free assay, competition with immobilised ligand	0.1 µM	82
COc1cnc(Nc2cccc(S(N)(=O)=O)c2)nc1N1CCN(c2ccccc2)CC1	binding, competition with immobilised ligand	1 µM	84
CCCCN(CCCC)C(=O)CN1C[C@H](c2cc(OC)c3c(c2)OCO3)[C@@H](C(=O)O)[C@@H]1CC(C)(C)CCC	cell-free assay, competition with immobilised ligand	1 µM	100
CC1CCCN1c1nccc(-c2cnn3ncccc23)n1 (stereo not shown)	binding	1 µM	100
CN(C(=O)c1ccccc1)c1cc(N(C)c2ccc3c(c2)CCc2ccc(C(=O)NCCN4CCOCC4)cc2C3=O)ccc1F	cell-free assay, competition with immobilised ligand	1 µM	100
O=C(c1ccc(Nc2ncc(Cl)c(-c3cc4ccccc4s3)n2)cc1)N1CCC(N2CCCC2)CC1	binding, competition with immobilised ligand	1 µM	2.9
